# Measurements: ChEMBL document CHEMBL4265871, “Novel alkylated azoles as potent antifungals” (Eur J Med Chem, 2017)
# Columns and labels:
# Candida albicans [1] = assay: Antifungal activity against ITC and FLC-susceptible Candida albicans ATCC MYA-2310 incubated for 48 hrs by modified CLSI M27-A3 protocol based method; format: functional; settings: ATCC MYA-2310, 48 h
# Candida albicans [2] = assay: Antifungal activity against Candida albicans ATCC 64124 incubated for 48 hrs by modified CLSI M27-A3 protocol based method; format: functional; settings: ATCC 64124, 48 h
# Candida albicans [3] = assay: Antifungal activity against Candida albicans ATCC 10231 incubated for 48 hrs by modified CLSI M27-A3 protocol based method; format: functional; settings: ATCC 10231, 48 h, read-out: MIC100
# Summary of the method: (§1)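 For C. albicans ATCC 10231, C. krusei ATCC 6258 and C. parapsilosis ATCC 22019, MIC-0 was read, meaning complete growth inhibition. For azole controls, MIC-2 (50% growth inhibition) was reported instead. Caspofungin and voriconazole were tested here; other controls came from earlier work.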
# [4] = Selectivity index, ratio of EC50 for toxicity in human BEAS2B cells to MIC50 for antifungal activity against ITC and FLC-resistant Candida albicans ATCC MYA-90819; format: cell-based; settings: BEAS-2B cells, read-out: Selectivity Index
# Summary of the method: (§2)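 Ratio of the compound's EC50 against BEAS-2B cells to its MIC against the named C. albicans strain. […] For C. albicans strains other than ATCC 10231, trailing growth meant MIC-2 was taken, meaning 50% growth inhibition.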
# [5] = Selectivity index, ratio of EC50 for toxicity in human A549 cells to MIC50 for antifungal activity against ITC and FLC-resistant Candida albicans ATCC MYA-90819; format: cell-based; settings: read-out: Selectivity Index
# Summary of the method: (§3)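 Selectivity index is the EC50 against the mammalian line (A549 or BEAS-2B) divided by the MIC against the given fungal strain.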
# [6] = Selectivity index, ratio of EC50 for toxicity in human A549 cells to MIC50 for antifungal activity against ITC and FLC-susceptible Candida albicans ATCC MYA-2310; format: cell-based; settings: read-out: Selectivity Index; summary of the method: as §3
# in vitro = settings: mouse, mouse erythrocytes
# [7] = Selectivity index, ratio of EC50 for toxicity in human A549 cells to MIC50 for antifungal activity against Candida krusei ATCC 6258
# [8] = Hemolytic activity in mouse erythrocytes assessed as hemolysis level at 7.8 ug/ml incubated for 1 hr at 37 degC; format: ADME, cell-based, Erythrocyte; settings: read-out: Activity
# Summary of the method: (§4)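 Mouse erythrocytes incubated 1 h at 37 °C with test agents over 1.95 to 125 µg/mL. Percent lysis is read for each concentration.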
# [9] = Selectivity index, ratio of EC50 for toxicity in human A549 cells to MIC50 for antifungal activity against Candida glabrata ATCC 2001; format: cell-based; settings: read-out: Selectivity Index; summary of the method: as §3
# [10] = Hemolytic activity in mouse erythrocytes assessed as hemolysis level at 125 ug/ml incubated for 1 hr at 37 degC; format: ADME, cell-based, Erythrocyte; settings: read-out: Activity; summary of the method: as §4
# Candida parapsilosis = assay: Antifungal activity against Candida parapsilosis ATCC 22019 incubated for 48 hrs by modified CLSI M27-A3 protocol based method; format: functional; settings: Lodderomyces parapsilosis, ATCC 22019, 48 h; read-out: MIC100; summary of the method: as §1
# Candida albicans [11] = assay: Antifungal activity against ITC and FLC-resistant Candida albicans ATCC 1237 incubated for 48 hrs by modified CLSI M27-A3 protocol based method; format: functional; settings: ATCC 1237, 48 h
# Summary of the method: (§5)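 Because these Candida strains show trailing growth, MIC-2 was read, meaning 50% growth inhibition. Caspofungin and voriconazole were tested here; other controls came from earlier work.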
# [12] = Selectivity index, ratio of […] for toxicity in human A549 cells to MIC50 for antifungal activity against Aspergillus flavus ATCC MYA-3631; format: cell-based; settings: read-out: Selectivity Index
# [13] = Hemolytic activity in mouse erythrocytes assessed as hemolysis level at 31.3 ug/ml incubated for 1 hr at 37 degC; format: ADME, cell-based, Erythrocyte; settings: read-out: Activity; summary of the method: as §4
# [14] = Selectivity index, ratio of EC50 for toxicity in human BEAS2B cells to MIC50 for antifungal activity against ITC and FLC-resistant Candida albicans ATCC 1237; format: cell-based; settings: BEAS-2B cells, read-out: Selectivity Index; summary of the method: as §3
# [15] = Selectivity index, ratio of EC50 for toxicity in human BEAS2B cells to MIC50 for antifungal activity against Candida albicans ATCC 64124; format: cell-based; settings: BEAS-2B cells, read-out: Selectivity Index; summary of the method: as §3
# [16] = Selectivity index, ratio of […] for toxicity in human BEAS2B cells to MIC50 for antifungal activity against Aspergillus terreus ATCC MYA-3633; format: cell-based; settings: BEAS-2B cells, read-out: Selectivity Index
# [17] = Hemolytic activity in mouse erythrocytes assessed as hemolysis level at 1.95 ug/ml incubated for 1 hr at 37 degC; format: ADME, cell-based, Erythrocyte; settings: read-out: Activity; summary of the method: as §4
# [18] = Selectivity index, ratio of EC50 for toxicity in human BEAS2B cells to MIC50 for antifungal activity against Candida glabrata ATCC 2001; format: cell-based; settings: BEAS-2B cells, read-out: Selectivity Index; summary of the method: as §3
# [19] = Selectivity index, ratio of EC50 for toxicity in human BEAS2B cells to MIC for antifungal activity against Candida parapsilosis ATCC 22019; settings: BEAS-2B cells
# [20] = Selectivity index, ratio of EC50 for toxicity in human BEAS2B cells to MIC50 for antifungal activity against Candida krusei ATCC 6258; settings: BEAS-2B cells
# [21] = Selectivity index, ratio of EC50 for toxicity in human BEAS2B cells to MIC50 for antifungal activity against ITC and FLC-resistant Candida albicans ATCC MYA-1003; format: cell-based; settings: BEAS-2B cells, read-out: Selectivity Index; summary of the method: as §3
# Candida albicans [22] = assay: Antifungal activity against ITC and FLC-resistant Candida albicans ATCC MYA-1003 incubated for 48 hrs by modified CLSI M27-A3 protocol based method; format: functional; settings: ATCC MYA-1003, 48 h; summary of the method: as §5
# [23] = Selectivity index, ratio of EC50 for toxicity in human BEAS2B cells to MIC100 for antifungal activity against Candida albicans ATCC 10231; format: cell-based; settings: BEAS-2B cells, read-out: Selectivity Index; summary of the method: as §3
# [24] = Selectivity index, ratio of EC50 for toxicity in human BEAS2B cells to MIC50 for antifungal activity against ITC and FLC-susceptible Candida albicans ATCC MYA-2310; format: cell-based; settings: BEAS-2B cells, read-out: Selectivity Index; summary of the method: as §2
# [25] = Selectivity index, ratio of EC50 for toxicity in human A549 cells to MIC100 for antifungal activity against Candida albicans ATCC 10231; format: cell-based; settings: read-out: Selectivity Index; summary of the method: as §3
# [26] = Selectivity index, ratio of […] for toxicity in human A549 cells to MIC50 for antifungal activity against Aspergillus nidulans ATCC 38163; format: cell-based; settings: read-out: Selectivity Index
# [27] = Selectivity index, ratio of EC50 for toxicity in human A549 cells to MIC for antifungal activity against Candida parapsilosis ATCC 22019
# Pichia kudriavzevii = assay: Antifungal activity against Candida krusei ATCC 6258 incubated for 48 hrs by modified CLSI M27-A3 protocol based method; format: functional; settings: ATCC 6258, 48 h, read-out: MIC100; summary of the method: as §1
# [28] = Selectivity index, ratio of […] for toxicity in human BEAS2B cells to MIC50 for antifungal activity against Aspergillus flavus ATCC MYA-3631; format: cell-based; settings: BEAS-2B cells, read-out: Selectivity Index
# [29] = Toxicity in human A549 cells assessed as reduction in cell viability incubated for 24 hrs by resazurin dye based assay
# Summary of the method: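 Toxicity tested in the nucleated lines A549 and BEAS-2B to give EC50 values. Selectivity index is EC50 against the mammalian line divided by the MIC against a given fungal strain.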
SMILES,MIC50 (Candida albicans [1]),MIC50 (Candida albicans [2]),MIC (Candida albicans [3]),selectivity ratio [4],selectivity ratio [5],selectivity ratio [6],selectivity ratio [7],selectivity ratio [9],MIC (Candida parapsilosis),MIC50 (Candida albicans [11]),selectivity ratio [12],selectivity ratio [14],selectivity ratio [15],selectivity ratio [16],selectivity ratio [18],selectivity ratio [19],selectivity ratio [20],selectivity ratio [21],MIC50 (Candida albicans [22]),selectivity ratio [23],further results
CCCCCCC(O)(Cn1cncn1)c1ccc(F)cc1F (configuration not stated),12.6 µM,25.2 µM,6.3 µM,16,18,9,292,9,< 0.1 µM,6.3 µM,2,16,4,4,8,1040,261,16,6.3 µM,16,"hemolysis at 1 h, 62.5 ug/ml (in vitro): 26.3%; hemolysis at 1 h, 7.8 ug/ml [8]: 0%; hemolysis at 1 h, 125 ug/ml [10]: 60.9%; hemolysis at 1 h, 31.3 ug/ml [13]: 10.4%; hemolysis at 1 h, 1.95 ug/ml [17]: 0%; selectivity ratio [24]: 8; selectivity ratio [25]: 18; selectivity ratio [26]: 73; selectivity ratio [27]: 1170; MIC (Pichia kudriavzevii): 0.39 µM; selectivity ratio [28]: 2; EC50 at 24 h [29]: 35 µg/mL"
CCCCCCC(O)(Cn1cncn1)c1ccccc1F (configuration not stated),3.3 µM,> 107 µM,6.7 µM,130,130,32,522,32,0.41 µM,3.3 µM,1 to 2,32,1,8,32,261,522,8,13.4 µM,16,"hemolysis at 1 h, 62.5 ug/ml (in vitro): 28.8%; hemolysis at 1 h, 7.8 ug/ml [8]: 0%; hemolysis at 1 h, 125 ug/ml [10]: 85.6%; hemolysis at 1 h, 31.3 ug/ml [13]: 8.7%; hemolysis at 1 h, 1.95 ug/ml [17]: 0%; selectivity ratio [24]: 32; selectivity ratio [25]: 16; selectivity ratio [26]: 65; selectivity ratio [27]: 261; MIC (Pichia kudriavzevii): 0.21 µM; selectivity ratio [28]: 1 to 2; EC50 at 24 h [29]: > 31.3 µg/mL"
CCCCCCC(O)(Cn1cncn1)c1ccc(Cl)cc1Cl (configuration not stated),5.7 µM,5.7 µM,0.7 µM,14,10,10,667,10,< 0.09 µM,5.7 µM,5,14,14,7,14,933,933,29,2.8 µM,117,"hemolysis at 1 h, 62.5 ug/ml (in vitro): 98%; hemolysis at 1 h, 7.8 ug/ml [8]: 1.6%; hemolysis at 1 h, 125 ug/ml [10]: 105%; hemolysis at 1 h, 31.3 ug/ml [13]: 92%; hemolysis at 1 h, 1.95 ug/ml [17]: 0%; selectivity ratio [24]: 14; selectivity ratio [25]: 83; selectivity ratio [26]: 42; selectivity ratio [27]: 667; MIC (Pichia kudriavzevii): 0.09 µM; selectivity ratio [28]: 7; EC50 at 24 h [29]: 20 µg/mL"
CCCCCC(O)(Cn1cncn1)c1ccc(F)cc1 (configuration not stated),14.1 µM,> 113 µM,14.1 µM,34,32,8,32,4,1.7 µM,7 µM,1,17,1,1,4,69,34,1,> 113 µM,8,selectivity ratio [24]: 8; selectivity ratio [25]: 8; selectivity ratio [26]: 8; selectivity ratio [27]: 65; MIC (Pichia kudriavzevii): 3.5 µM; selectivity ratio [28]: 1; EC50 at 24 h [29]: > 31.3 µg/mL
CCCC(O)(Cn1cncn1)c1ccc(Cl)cc1Cl (configuration not stated),13 µM,13 µM,0.8 µM,8,8,8,522,8,< 0.1 µM,26 µM,2,4,8,8,8,1040,522,32,3.2 µM,130,selectivity ratio [24]: 8; selectivity ratio [25]: 130; selectivity ratio [26]: 16; selectivity ratio [27]: 1040; MIC (Pichia kudriavzevii): 0.2 µM; selectivity ratio [28]: 2; EC50 at 24 h [29]: > 31.3 µg/mL
CCCCCC(O)(Cn1cncn1)c1ccc(Cl)cc1 (configuration not stated),53.1 µM,26.5 µM,6.6 µM,16,16,2,261,8,0.2 µM,13.3 µM,1,8,4,1,8,522,261,16,6.6 µM,16,selectivity ratio [24]: 2; selectivity ratio [25]: 16; selectivity ratio [26]: 4; selectivity ratio [27]: 522; MIC (Pichia kudriavzevii): 0.41 µM; selectivity ratio [28]: 1; EC50 at 24 h [29]: > 31.3 µg/mL
